ChEMBL document CHEMBL1125114, “Cardiotonic agents. 6. Histamine analogues as potential cardiovascular selective H2 agonists” (J Med Chem, 1990)
Values joined by “and” are separate entries in the source; they are usually repeats but may differ in a detail not shown here. Equal values may be shown once. Active and inactive are the calls of the source. No cut-off for these calls is given here.

What was measured:
Mustela putorius furo [1] = species: Mustela putorius furo; test: In vitro inotropy blocking studies in ferret papillary muscle in the presence of 10 uM cimetidine; NB-Not Blocked; format: functional, tissue-based; conditions: Muscle tissue
How it was run: (§1)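 Ferret papillary muscle dose-response repeated in the presence of antagonist (cimetidine). A rise of at least 1 order of magnitude in the measured C20 was scored as a blocked inotropic response.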

Mustela putorius furo [2] = species: Mustela putorius furo; test: In vitro inotropy blocking studies in ferret papillary muscle in the presence of 100 uM nadolol; B-Blocked; format: functional, tissue-based; conditions: Muscle tissue
How it was run: (§2)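 Ferret papillary muscle dose-response repeated in the presence of 100 μM nadolol. A rise of at least 1 order of magnitude in the measured C20 was scored as a blocked inotropic response.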

[3] = Concentration which gives 20% increase in the force contraction in ferret papillary muscle; format: functional, Mustela putorius furo, Muscle tissue
How it was run: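 Isolated ferret papillary muscle, force of contraction recorded over a dose-response range. C20 = concentration giving a 20% increase in contractile force. Single experiments reported individually; with three or more runs, mean and range given.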

Cavia porcellus [4] = species: Cavia porcellus; test: Chronotropic effect of histamine at 5 ug/mL in guinea pig atrium; NR-Not reached; format: functional, Cardiac atrium
Cavia porcellus [5] = species: Cavia porcellus; test: Contractile response of histamine at 0.5 ug/mL in guinea pig ileum; format: functional
How it was run: (§3)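 Isolated guinea pig ileum, H1 activity. Value is the concentration giving 50% of the contractile response of histamine at 0.5 μg/mL, taken from dose-response curves. Reported as mean ± SEM of three separate dose-response determinations. Response sensitivity checked with mepyramine.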

Cavia porcellus [6] = test: In vivo percent change in air way overflow in guinea pig was determined at a dose of 10 mg/kg/hr; format: functional
Cavia porcellus [7] = test: In vivo percent change in mean arterial pressure in guinea pig was determined at a dose of 10 mg/kg/hr; format: functional, Artery
How it was run: (§4)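 Pentobarbital-anesthetized guinea pigs with stomach ligated to contain gastric fluid. After 30 min stabilization, blood pressure, heart rate, LVEDP and LV dP/dtmax were recorded at 1-min intervals. Compound given by iv infusion for 60 min, then monitored 10 min more. Gastric contents were titrated against 0.1 N NaOH. Value is the average maximum % change from control in the 10 min after infusion, mean ± SEM.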

Cavia porcellus [8] = test: In vivo percent change in total acid secretion in guinea pig was determined at a dose of 10 mg/kg/hr; format: functional; how it was run: as §4
Rattus norvegicus [9] = test: In vivo effect on gastric acid secretion in rat was determined after subcutaneous administration; NC-No change; format: functional, organism-based; conditions: Stomach
How it was run: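 Rats, subcutaneous dosing, gastric acid secretion stimulation. ED50 is the dose giving a 50% increase in acid secretion over control. Reported as mean ± SEM of three separate dose-response determinations.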

[10] = dP/dt value of the compound; format: functional; parameters: unit not given here
Mustela putorius furo [11] = species: Mustela putorius furo; test: (§5) In vitro inotropy blocking studies in ferret papillary muscle in the presence of 10 uM cimetidine; B-Blocked; format: functional, tissue-based; conditions: Muscle tissue
Mustela putorius furo [12] = species: Mustela putorius furo; test: (§6) In vitro inotropy blocking studies in ferret papillary muscle in the presence of 100 uM nadolol; NB-Not Blocked; format: functional, tissue-based; conditions: Muscle tissue
How it was run: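 Ferret papillary muscle inotropic dose-response curves repeated in the presence of each antagonist (nadolol at 100 μM). A rise in C20 of at least one order of magnitude was scored as a blocked response.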

Cavia porcellus [13] = test: In vivo percent change in airway overflow in guinea pig was determined at a dose of 7.5 mg/kg/h; format: functional
Cavia porcellus [14] = test: In vivo percent change in heart rate in guinea pig was determined at a dose of 7.5 mg/kg/h; format: functional
Cavia porcellus [15] = test: In vivo percent change in mean arterial pressure in guinea pig was determined at a dose of 7.5 mg/kg/h; format: functional, Artery
Cavia porcellus [16] = test: In vivo percent change in total acid secretion in guinea pig was determined at a dose of 7.5 mg/kg/h; format: functional
Rattus norvegicus [17] = test: In vivo effect on gastric acid secretion in rat was determined after subcutaneous administration; format: functional; conditions: Stomach, sc
How it was run: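 Rats, subcutaneous dosing, gastric acid secretion measured by the method of Hagiwara and co-workers. ED50 = dose giving a 50% increase in acid secretion over control. Mean ± SEM of three separate dose-response determinations.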

Mustela putorius furo [18] = species: Mustela putorius furo; test: In vitro inotropy blocking studies in ferret papillary muscle in the presence of 100 uM nadolol; Blocked; format: functional, tissue-based; conditions: Muscle tissue; how it was run: as §2
Cavia porcellus [19] = test: In vivo percent change in heart rate in guinea pig was determined at a dose of 10 mg/kg/hr; format: functional; how it was run: as §4
Mustela putorius furo [20] = species: Mustela putorius furo; test: Concentration of compound which gives 20% increase in the force contraction in ferret papillary muscle;NR- Not reached; format: functional, tissue-based; conditions: Muscle tissue
How it was run: (§7)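 Ferret papillary muscle force of contraction. C20 is the concentration giving a 20% increase in force. Values come from individual experiments; where three or more runs were done, the mean and range are given. NR means not reached.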

Mustela putorius furo [21] = species: Mustela putorius furo; test: as §5; format: functional, tissue-based; conditions: Muscle tissue; how it was run: as §1; remark: listed apart in the source
Mustela putorius furo [22] = species: Mustela putorius furo; test: as §6; format: functional, tissue-based; conditions: Muscle tissue; how it was run: as §2; remark: listed apart in the source
[23] = Concentration of compound which gives 20% increase in the force contraction in ferret papillary muscle.; format: functional, Mustela putorius furo, Muscle tissue; how it was run: as §7
Cavia porcellus [24] = species: Cavia porcellus; test: In vitro chronotropic effect of histamine at 5 ug/mL in guinea pig atrium; format: functional; conditions: Cardiac atrium
How it was run: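 Spontaneously beating guinea pig right atria. Value is the concentration giving 50% of the chronotropic effect of histamine at 5 μg/mL, taken from dose-response curves. Reported as mean ± SEM of three separate dose-response determinations. Response sensitivity checked with cimetidine.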

Cavia porcellus [25] = species: Cavia porcellus; test: In vitro contractile response of histamine at 0.5 ug/mL in guinea pig ileum; format: functional; how it was run: as §3
[26] = dp/dt value of the compound; format: functional; how it was run: as §4

Compound: CC(CCc1ccc(O)cc1)N(C)CCc1c[nH]cn1 (stereo not given)
- Activity (Mustela putorius furo [1]): Not blocked
- Activity (Mustela putorius furo [2]): Blocked
- C20 [3]: 0.13 uM l-1 and 0.16 uM l-1
- EC50 (Cavia porcellus [4]): Not reached
- EC50 (Cavia porcellus [5]): 128 uM l-1
- Change (Cavia porcellus [6]): 39%
- Change (Cavia porcellus [7]): 5%
- Change (Cavia porcellus [8]): 22%
- ED50 (Rattus norvegicus [9]): inactive
- dP/dt [10]: 29

Compound: CCCCCCC(=O)NCCc1c[nH]cn1
- Activity (Mustela putorius furo [11]): Blocked
- Activity (Mustela putorius furo [12]): Not blocked
- C20 [3]: 7.3 uM l-1
- EC50 (Cavia porcellus [4]): Not reached
- EC50 (Cavia porcellus [5]; Cavia porcellus, Ileum, read-out: EC50): 50.6 µM
- Change (Cavia porcellus [13]): 197%
- Change (Cavia porcellus [14]): 41%
- Change (Cavia porcellus [15]): 33%
- Change (Cavia porcellus [16]): 160%
- ED50 (Rattus norvegicus [17]): 5.9 mg/kg
- dP/dt [10]: 146

Compound: c1ccc2c3c(ccc2c1)C(NCCc1c[nH]cn1)CCC3 (stereo not given)
- C20 [3]: >10 uM l-1

Compound: O=C(NCCNCCc1c[nH]cn1)c1ccccc1
- C20 [3]: >66 uM l-1

Compound: C(=C\c1ccccc1)/CCNCCc1c[nH]cn1
- Activity (Mustela putorius furo [18]): Blocked
- C20 [3]: 14 uM l-1 and 21 uM l-1

Compound: CN(CCc1c[nH]cn1)Cc1ccco1
- Activity (Mustela putorius furo [11]): Blocked
- Activity (Mustela putorius furo [12]): Not blocked
- C20 [3]: 6.7 uM l-1
- EC50 (Cavia porcellus [4]): Not reached
- EC50 (Cavia porcellus [5]): 165 uM l-1
- Change (Cavia porcellus [6]): 51%
- Change (Cavia porcellus [19]): -8%
- Change (Cavia porcellus [7]): -22%
- Change (Cavia porcellus [8]): 221%
- ED50 (Rattus norvegicus [17]): 15.3 mg/kg
- dP/dt [10]: -6

Compound: Cc1[nH]cnc1CCNCCNC(=O)N1CCOCC1
- C20 [3]: >90 uM l-1

Compound: COc1ccc(CCNCCc2c[nH]cn2)cc1OC
- Activity (Mustela putorius furo [11]): Blocked
- Activity (Mustela putorius furo [2]): Blocked

Compound: NC(C/C=C/c1ccccc1)CCc1c[nH]cn1 (stereo not given)
- C20 (Mustela putorius furo [20]): Not reached

Compound: NCCc1c[nH]cn1 [HISTAMINE]
- Activity (Mustela putorius furo [21]): Active
- Activity (Mustela putorius furo [22]): inactive
- C20 [23]: 0.42 uM l-1
- EC50 (Cavia porcellus [24]): 0.98 µM
- EC50 (Cavia porcellus [25]): 0.24 µM
- ED50 (Rattus norvegicus [17]): 2.7 mg/kg
- dP/dt [26]: 132

Compound: CC(=O)NCCNCCc1c[nH]cn1
- C20 [3]: 46 uM l-1 and 85 uM l-1

Compound: CCCCCCCN(C)CCc1c[nH]cn1
- C20 [23]: >57 uM l-1

Compound: c1coc(CNCCCc2c[nH]cn2)c1
- C20 [3]: 33 uM l-1
